{"source": "ChEMBL document CHEMBL1145060", "about": "“Synthesis and evaluation of pharmacological properties of novel annelated 2,3-benzodiazepine derivatives” (2003)", "key": {"[1]": {"assay": "Anticonvulsant activity against Audiogenic seizures in DBA/2 mice was observed in tonic phase after intraperitoneal injection", "type": "functional", "conditions": "Mus musculus, ip", "procedure,_shortened": "(§1)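 Compound given intraperitoneally to DBA/2 mice 30 min before audiogenic seizure testing; clonic and tonic phases scored. ED50 (μmol/kg) with 95% confidence limits calculated by Litchfield and Wilcoxon.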"}, "[2]": {"assay": "Anticonvulsant activity against Audiogenic seizures in DBA/2 mice was observed in clonic phase after intraperitoneal injection", "type": "functional", "conditions": "Mus musculus, ip", "procedure,_shortened": "as §1"}, "[3]": {"assay": "Anticonvulsant activity against PTZ induced seizures was observed in mice after intraperitoneal injection", "type": "functional", "conditions": "Mus musculus, ip", "procedure,_shortened": "(§2)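 Swiss mice dosed ip 45 min before seizure induction by maximal electroshock (MES) or pentylenetetrazole (PTZ). ED50 (μmol/kg) with 95% confidence limits by Litchfield and Wilcoxon method.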"}, "[4]": {"assay": "Anticonvulsant activity against in MES was observed in mice after intraperitoneal injection", "type": "functional", "conditions": "Mus musculus, ip", "procedure,_shortened": "as §2"}, "[5]": {"assay": "Anticonvulsant activity against Audiogenic seizures in DBA/2 mice was observed in tonic phase after pretreatment with Aniracetam", "type": "functional", "conditions": "Mus musculus", "procedure,_shortened": "(§3)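 Audiogenic seizure test in DBA/2 mice, clonic and tonic phases; aniracetam 50 nmol given icv 60 min before testing, together with ip compound. ED50 with 95% confidence limits by Litchfield and Wilcoxon method.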"}, "[6]": {"assay": "Anticonvulsant activity against AMPA-induced seizures in DBA/2 mice was observed in tonic phase after intraperitoneal injection", "type": "functional", "conditions": "Mus musculus, ip", "procedure,_shortened": "(§4)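 DBA/2 mice given compound intraperitoneally, then challenged with AMPA to induce seizures; clonic and tonic phases scored separately. ED50 (μmol/kg) with 95% confidence limits by Litchfield and Wilcoxon method.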"}, "[7]": {"assay": "Anticonvulsant activity against Audiogenic seizures in DBA/2 mice was observed in clonic phase after pretreatment with Aniracetam", "type": "functional", "conditions": "Mus musculus", "procedure,_shortened": "as §3"}, "[8]": {"assay": "Anticonvulsant activity against AMPA-induced seizures in DBA/2 mice was observed in clonic phase after intraperitoneal injection", "type": "functional, Mus musculus", "procedure,_shortened": "as §4"}, "[9]": {"conditions": "Mus musculus, ip, read-out: ED50"}}}
{"smiles": "COc1cc2c(cc1OC)C(c1ccc(Cl)cc1)=Nn1c(n[nH]c(=O)c1=O)C2", "values": [{"measurement": "ED50", "setting": "[1]", "value": 33, "unit": "µmol/kg"}, {"measurement": "ED50", "setting": "[2]", "value": 37.4, "unit": "µmol/kg"}]}
{"smiles": "COc1cc2c(cc1OC)C(c1ccc(Br)cc1)=Nn1c(n[nH]c(=O)c1=O)C2", "values": [{"measurement": "ED50", "setting": "[1]", "value": 54.6, "unit": "µmol/kg"}, {"measurement": "ED50", "setting": "[2]", "value": 76.6, "unit": "µmol/kg"}]}
{"smiles": "COc1cc2c(cc1OC)C(c1ccccc1)=Nn1c(n[nH]c(=O)c1=O)C2", "values": [{"measurement": "ED50", "setting": "[1]", "value": 17.9, "unit": "µmol/kg"}, {"measurement": "ED50", "setting": "[2]", "value": 33.6, "unit": "µmol/kg"}, {"measurement": "ED50", "setting": "[3]", "value": 57.6, "unit": "µmol/kg"}, {"measurement": "ED50", "setting": "[4]", "value": 36.6, "unit": "µmol/kg"}]}
{"smiles": "COc1cc2c(cc1OC)C(c1ccc(N)cc1)=Nn1c(n[nH]c(=O)c1=O)C2", "values": [{"measurement": "ED50", "setting": "[1]", "value": 52.8, "unit": "µmol/kg"}, {"measurement": "ED50", "setting": "[2]", "value": 59.3, "unit": "µmol/kg"}]}
{"smiles": "COc1cc2c(cc1OC)C(c1ccc(N)cc1)=NNC(=O)C2", "values": [{"measurement": "ED50", "setting": "[5]", "value": 56.2, "unit": "µmol/kg"}, {"measurement": "ED50", "setting": "[6]", "value": 25, "unit": "µmol/kg"}, {"measurement": "ED50", "setting": "[2]", "value": 15, "unit": "µmol/kg"}]}
{"smiles": "COc1cc2c(cc1OC)C(c1cccc([N+](=O)[O-])c1)=Nn1c(n[nH]c(=O)c1=O)C2", "values": [{"measurement": "ED50", "setting": "[1]", "value": 88.9, "unit": "µmol/kg"}, {"measurement": "ED50", "setting": "[2]", "value": "> 120", "unit": "µmol/kg"}]}
{"smiles": "COc1cc2c(cc1OC)C(c1cccc(N)c1)=Nn1c(n[nH]c(=O)c1=O)C2", "values": [{"measurement": "ED50", "setting": "[1]", "value": 57.7, "unit": "µmol/kg"}, {"measurement": "ED50", "setting": "[2]", "value": 74.5, "unit": "µmol/kg"}]}
{"smiles": "COc1cc2c(cc1OC)C(c1ccc([N+](=O)[O-])cc1)=Nn1c(n[nH]c(=O)c1=O)C2", "values": [{"measurement": "ED50", "setting": "[1]", "value": 25.7, "unit": "µmol/kg"}, {"measurement": "ED50", "setting": "[2]", "value": 60, "unit": "µmol/kg"}]}
{"smiles": "COc1cc2c(cc1OC)C(c1ccc(F)cc1)=Nn1c(n[nH]c(=O)c1=O)C2", "values": [{"measurement": "ED50", "setting": "[1]", "value": 28, "unit": "µmol/kg"}, {"measurement": "ED50", "setting": "[2]", "value": 39.2, "unit": "µmol/kg"}, {"measurement": "ED50", "setting": "[3]", "value": 63.2, "unit": "µmol/kg"}, {"measurement": "ED50", "setting": "[4]", "value": 37.8, "unit": "µmol/kg"}]}
{"smiles": "COc1cc2c(cc1OC)C(c1ccc(Cl)cc1)=Nn1c(O)nnc1C2", "values": [{"measurement": "ED50", "setting": "[5]", "value": 71.8, "unit": "µmol/kg"}, {"measurement": "ED50", "setting": "[1]", "value": 14.1, "unit": "µmol/kg"}, {"measurement": "ED50", "setting": "[2]", "value": 28.8, "unit": "µmol/kg"}, {"measurement": "ED50", "setting": "[7]", "value": 87.8, "unit": "µmol/kg"}, {"measurement": "ED50", "setting": "[3]", "value": 33.1, "unit": "µmol/kg"}, {"measurement": "ED50", "setting": "[8]", "value": 46.8, "unit": "µM/kg"}, {"measurement": "ED50", "setting": "[8]; [9]", "value": 46.8, "unit": "µmol/kg"}]}
{"smiles": "COc1cc2c(cc1OC)C(c1ccc(Br)cc1)=Nn1c(O)nnc1C2", "values": [{"measurement": "ED50", "setting": "[5]", "value": 7.87, "unit": "µmol/kg"}, {"measurement": "ED50", "setting": "[1]", "value": 1.34, "unit": "µmol/kg"}, {"measurement": "ED50", "setting": "[2]", "value": 3.65, "unit": "µmol/kg"}, {"measurement": "ED50", "setting": "[7]", "value": 18.6, "unit": "µmol/kg"}, {"measurement": "ED50", "setting": "[3]", "value": 13.8, "unit": "µmol/kg"}, {"measurement": "ED50", "setting": "[8]", "value": 17.7, "unit": "µM/kg"}, {"measurement": "ED50", "setting": "[8]; [9]", "value": 17.7, "unit": "µmol/kg"}, {"measurement": "ED50", "setting": "[4]", "value": 5.93, "unit": "µmol/kg"}]}
{"smiles": "CC1=NN=C(c2ccc(N)cc2)c2cc3c(cc2C1)OCO3", "note": "[GYKI-52466]", "values": [{"measurement": "ED50", "setting": "[5]", "value": 100, "unit": "µmol/kg"}, {"measurement": "ED50", "setting": "[8]; [9]", "value": 57.5, "unit": "µmol/kg"}]}
{"smiles": "CC(=O)N1N=C(c2ccc(N)cc2)c2cc3c(cc2C[C@H]1C)OCO3", "note": "[TALAMPANEL]", "values": [{"measurement": "ED50", "setting": "[1]", "value": 9.7, "unit": "µmol/kg"}, {"measurement": "ED50", "setting": "[3]", "value": 56.3, "unit": "µmol/kg"}, {"measurement": "ED50", "setting": "[8]; [9]", "value": 44.2, "unit": "µmol/kg"}, {"measurement": "ED50", "setting": "[4]", "value": 28.8, "unit": "µmol/kg"}]}
